Tests used:
Type in all cases: ADME, organism-based
Hypothalamus = test: Drug uptake in Sprague-Dawley rat hypothalamus at 12.2 MBq, iv after 60 mins by autoradiography; conditions: in vivo, 1 h
How it was run: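 [¹⁸F]-labelled tracer (0.2 mL, 12.2 MBq) given intravenously to conscious Sprague-Dawley rats (n = 3). Each rat was killed by cervical dislocation 60 min after injection. The brain was removed and frozen in liquid nitrogen, and 20 μm coronal sections were cut on a cryostat for ex vivo autoradiography of regional radioactivity.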

Liver = test: Metabolic stability in ICR mouse liver assessed as retention time at 18.5 MBq, iv by HPLC analysis; conditions: in vivo
How it was run: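 Male ICR mice given radiotracer iv (18.5 MBq, 0.2 mL), killed at 30 min. Brain and liver were homogenized in ice-cold PBS (0.01 M, pH 7.4) and extracted with ice-cold MeCN. Supernatants were filtered, concentrated and analysed by radio-HPLC on a C18 column, acetonitrile/water with 0.1% TFA (45:55), 1 mL/min.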

Midbrain = test: Biodistribution in Sprague-Dawley rat midbrain at 23 MBq, iv after 60 mins by microPET imaging/CT study in presence of haloperidol; conditions: in vivo, 1 h
How it was run: (§1)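 Sprague-Dawley rats under isoflurane (1.5–2.5%) in oxygen received 23 MBq radiotracer (0.2 mL saline) via tail vein. Blocking animals were pre-injected with haloperidol (0.2 mL, 1 mg/kg) 5 min before the tracer. MicroPET emission was acquired for 30 min starting 60 min post-injection, followed by a 5 min CT scan; images were summed over 60–90 min.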

Rattus norvegicus = test: Biodistribution in Sprague-Dawley rat internal capsule at 23 MBq, iv after 60 mins by microPET imaging/CT study; conditions: in vivo, 1 h; how it was run: as §1
Nucleic Acid [1] = test: Ratio of drug uptake in Sprague-Dawley rat interior coliculus to cerebellum at 12.2 MBq, iv after 60 mins by autoradiography; conditions: in vivo, 1 h
Cerebellum = test: Biodistribution in Sprague-Dawley rat cerebellum at 23 MBq, iv after 60 mins by microPET imaging/CT study; conditions: in vivo, 1 h; how it was run: as §1
Cortex = test: Biodistribution in Sprague-Dawley rat cortex at 23 MBq, iv after 60 mins by microPET imaging/CT study in presence of haloperidol; conditions: in vivo, 1 h; how it was run: as §1
Nucleic Acid [2] = test: Ratio of drug uptake in Sprague-Dawley rat frontal cortex to cerebellum at 12.2 MBq, iv after 60 mins by autoradiography; conditions: in vivo, 1 h

Drug uptake (Hypothalamus): Active | Retention_time (Liver): 7.72 min | Drug uptake (Midbrain): Active | Drug uptake (Rattus norvegicus): Active | Ratio (Nucleic Acid [1]): 1.3 | Drug uptake (Cerebellum): Active | Drug uptake (Cortex): Active | Ratio (Nucleic Acid [2]): 1.5
SMILES: [18F]CCOc1ccc(CN2CCC3(CC2)OCc2ccccc23)cc1

— ChEMBL document CHEMBL2346503, “Synthesis and evaluation of novel (18)F-labeled spirocyclic piperidine derivatives as σ1 receptor ligands for positron emission tomography imaging” (J Med Chem, 2013)
